Published values from different studies.
Protocols differ between the studies behind these lines.
Target: Casein kinase I isoform epsilon (CSNK1E, Homo sapiens, UniProt P49674)

SMILES	test	setting	quantity	result
Cn1cc(-c2cc(F)cc(N3CCn4c(cc5c4CCCC5)C3=O)c2CO)cc(Nc2ccc(N3CCN(C4COC4)CC3)cn2)c1=O	enzyme activity, inhibitor	0.1 µM	inhibition	12%
COc1ncccc1-c1cnn2ccc(N3CCN(C(=O)OC(C)C)CC3)nc12	binding, competition with immobilised ligand	1 µM	remaining binding	86%
CC(C)(C)c1cc(C=C(C#N)C#N)cc(Br)c1O	enzyme activity, inhibitor	0.5 µM	remaining activity	92.1%
Nc1ncc(-c2nc(N3CCOCC3)nc(N3CCOCC3)n2)c(C(F)F)n1	binding, competition with immobilised ligand	10 µM	remaining binding	38%
N#CC1(c2ccccn2)CCN(Cc2cc(C(=O)O)c(=O)n3ccccc23)CC1	cell-free assay, competition with immobilised ligand	1 µM	remaining binding	100%
Cc1nn(C)cc1-c1nc2c(N3CCN(Cc4ccc(Cl)cc4)CC3)c(Cl)cnc2[nH]1	binding, competition with immobilised ligand	1 µM	remaining binding	99%
Cn1cncc1[C@@](O)(COc1ccc(C#N)cc1-c1ccc(OC(F)(F)F)cc1)c1ccc(C#N)cc1	cell-free assay, competition with immobilised ligand	1 µM	remaining binding	100%
O=c1[nH]c2ccccc2n1C1CCN(Cc2ccc(-c3[nH]c4cc5ncnc5cc4nc3-c3ccccc3)cc2)CC1	enzyme activity	0.5 µM	remaining activity	107%
Cn1cc(-c2cccc(N3CCc4c(sc5c4CC(C)(C)C5)C3=O)c2CO)cc(Nc2ccncn2)c1=O	enzyme activity, inhibitor	1 µM	inhibition	1%
